Measurements pooled from the literature.
Target: Inhibitor of nuclear factor kappa-B kinase subunit epsilon (IKBKE, Homo sapiens, UniProt Q14164)
Sequence (Q14164 1-716, as in one of the studies): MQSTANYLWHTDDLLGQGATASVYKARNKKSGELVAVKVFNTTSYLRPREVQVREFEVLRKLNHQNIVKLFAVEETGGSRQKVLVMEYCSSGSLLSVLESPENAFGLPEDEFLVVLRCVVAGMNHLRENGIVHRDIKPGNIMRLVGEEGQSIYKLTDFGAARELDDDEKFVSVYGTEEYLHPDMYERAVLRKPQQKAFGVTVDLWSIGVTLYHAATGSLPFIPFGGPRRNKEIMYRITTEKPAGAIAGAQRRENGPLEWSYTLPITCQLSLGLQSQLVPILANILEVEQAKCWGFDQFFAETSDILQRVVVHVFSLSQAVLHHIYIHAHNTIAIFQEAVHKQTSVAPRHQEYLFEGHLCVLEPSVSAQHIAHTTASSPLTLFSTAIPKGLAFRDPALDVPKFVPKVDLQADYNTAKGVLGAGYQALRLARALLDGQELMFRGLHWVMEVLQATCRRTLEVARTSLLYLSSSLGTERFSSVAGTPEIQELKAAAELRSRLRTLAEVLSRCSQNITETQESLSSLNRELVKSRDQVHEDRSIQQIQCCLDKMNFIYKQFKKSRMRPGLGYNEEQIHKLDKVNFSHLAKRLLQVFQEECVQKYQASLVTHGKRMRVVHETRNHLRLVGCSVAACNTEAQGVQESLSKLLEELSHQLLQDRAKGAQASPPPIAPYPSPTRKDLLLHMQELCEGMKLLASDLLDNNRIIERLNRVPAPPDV

SMILES	observed	method	concentration	remaining binding [%]
Cc1cnc(Nc2ccc(C(=O)N3CCC(N4CCCC4)CC3)cc2)nc1-c1cc2ccccc2s1	binding	competition with immobilised ligand	1 µM	18
N[C@@H]1CCN(c2nccc(-c3cnn4ncccc34)n2)C1	binding		1 µM	100
O=C(NCc1ncc(C(F)(F)F)cc1Cl)c1ccc2c(c1)C1(CCS(=O)(=O)CC1)[C@H](C1CC1)N2S(=O)(=O)c1ccc(F)cc1	cell-free assay	competition with immobilised ligand	1 µM	77
C[C@@H](c1ccc(-n2cnc3c(N)ncnc32)cc1)N1CCc2nn(C)c(Cc3ccccc3)c2C1=O	binding	competition with immobilised ligand	0.1 µM	73
CCc1ccccc1C(=O)Nc1n[nH]c2c(C)c(F)c(C3C(C#N)=C(C)N(C)C(C)=C3C#N)cc12	cell-free assay	competition with immobilised ligand	1 µM	68
CN(CCCC(F)(F)F)c1nccc(-c2cnn3ncccc23)n1	binding		1 µM	100
O=C(NCCCN1CCOCC1)c1ccc(Nc2ncc(Cl)c(-c3ccc(Cl)s3)n2)cc1	binding	competition with immobilised ligand	1 µM	52
CC1=C(C#N)[C@@H](c2ccc3[nH]nc(C)c3c2)C(C#N)=C(c2ccc(Cl)cc2)N1	cell-free assay	competition with immobilised ligand	1 µM	100
C=CC(=O)N1CCC(C(=O)NCC(=O)N2CCN(c3nc(-c4cnc(N)nc4C(F)F)nc(N4CCOCC4)n3)CC2)CC1	binding	competition with immobilised ligand	1 µM	71
COc1cnc(Nc2cccc(S(N)(=O)=O)c2)nc1N1CCN(c2ccccc2)CC1	binding	competition with immobilised ligand	1 µM	57
C[C@H]1CCN(c2nccc(-c3cnn4ncccc34)n2)C1	binding		1 µM	79
CCCOc1ccc([C@@H]2[C@@H](C(=O)O)[C@H](c3ccc4c(c3)OCO4)CN2CC(=O)Nc2c(CC)cccc2CC)cc1	cell-free assay	competition with immobilised ligand	1 µM	85
c1cncc(-c2cccc(Nc3nccc(NC4CCCCC4)n3)c2)c1	binding	competition with immobilised ligand	10 µM	41
CCS(=O)(=O)c1cc2cc(C[C@@](O)(CC(C)(C)c3ccc(F)cc3C(N)=O)C(F)(F)F)[nH]c2cn1	cell-free assay	competition with immobilised ligand	1 µM	83
CN(c1nccc(-c2cnn3ncccc23)n1)C1CC1	binding		1 µM	100
O=C(NCC1CCOCC1)c1n[nH]cc1NC(=O)c1c(F)cccc1F	binding	competition with immobilised ligand	1 µM	81
Cc1cnn2ncc(-c3ccnc(N(C)C)n3)c2c1	binding		1 µM	96
CNC(=O)Nc1ccc2c(c1)CC[C@@]21OC(=O)N(CC(=O)N(Cc2ccc(F)cc2)[C@@H](C)C(F)(F)F)C1=O	cell-free assay	competition with immobilised ligand	1 µM	51
CN(C)c1ncc(F)c(-c2cnn3ncccc23)n1	binding		1 µM	99
O=C(NCCCN1CCOCC1)c1ccc(Nc2nccc(-c3cc4ccccc4s3)n2)cc1	binding	competition with immobilised ligand	1 µM	96
